# pIC50: −log10 of the molar value.
# Experiments:
# [1] = biological target: 3',5'-cyclic-AMP phosphodiesterase 4D (Homo sapiens, UniProt Q08499); test: Inhibition of human PDE4D2 (86 to 413 residues) catalytic domain using [3H]-cAMP as substrate after 15 mins by liquid scintillation counting method
# [2] = Antioxidant activity assessed as trolox equivalent of AAPH-induced radical scavenging activity at 10 to 20 uM preincubated for 10 mins followed by AAPH addition measured every minute for 120 mins by ORAC fluorescein assay; assay type: functional
# Summary of the method: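 ORAC values are expressed as trolox equivalents, mean ± SD of three independent experiments.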
# [3] = Drug metabolism in Sprague-Dawley rat liver microsomes assessed as metabolic rate up to 180 mins in presence of NADPH by UV-based LC-MS/MS analysis; assay type: ADME, Microsome; conditions: 3 h
# in vitro [4] = conditions: PAMPA
# SH-SY5Y = test: Cytotoxicity against human SH-SY5Y cells assessed as effect on cell viability at 10 uM after 24 hrs by MTT assay; assay type: cell-based
# Summary of the method: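 SH-SY5Y viability was measured by MTT after exposure to compounds at 10 µM. Results are percent of vehicle control from three independent experiments.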
# [5] = Metal chelating activity assessed as inhibition of Cu2+-induced amyloid beta (1 to 42 residues) aggregation at 25 uM after 24 hrs by thioflavin-T fluorescence assay (reference value: 156%); design: scale not given: the % may be the effect or the level left
# Summary of the method: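 Aβ1-42 was incubated with Cu(II) (CuSO4) with or without compound, and thioflavin T fluorescence was read. The Aβ-alone signal was set as 100%. Mean ± SD of three independent experiments.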
# in vitro [6] = conditions: Sprague-Dawley, rat, microsomes
# Sequence of 3',5'-cyclic-AMP phosphodiesterase 4D (Q08499 whole entry, the tested form may be a part): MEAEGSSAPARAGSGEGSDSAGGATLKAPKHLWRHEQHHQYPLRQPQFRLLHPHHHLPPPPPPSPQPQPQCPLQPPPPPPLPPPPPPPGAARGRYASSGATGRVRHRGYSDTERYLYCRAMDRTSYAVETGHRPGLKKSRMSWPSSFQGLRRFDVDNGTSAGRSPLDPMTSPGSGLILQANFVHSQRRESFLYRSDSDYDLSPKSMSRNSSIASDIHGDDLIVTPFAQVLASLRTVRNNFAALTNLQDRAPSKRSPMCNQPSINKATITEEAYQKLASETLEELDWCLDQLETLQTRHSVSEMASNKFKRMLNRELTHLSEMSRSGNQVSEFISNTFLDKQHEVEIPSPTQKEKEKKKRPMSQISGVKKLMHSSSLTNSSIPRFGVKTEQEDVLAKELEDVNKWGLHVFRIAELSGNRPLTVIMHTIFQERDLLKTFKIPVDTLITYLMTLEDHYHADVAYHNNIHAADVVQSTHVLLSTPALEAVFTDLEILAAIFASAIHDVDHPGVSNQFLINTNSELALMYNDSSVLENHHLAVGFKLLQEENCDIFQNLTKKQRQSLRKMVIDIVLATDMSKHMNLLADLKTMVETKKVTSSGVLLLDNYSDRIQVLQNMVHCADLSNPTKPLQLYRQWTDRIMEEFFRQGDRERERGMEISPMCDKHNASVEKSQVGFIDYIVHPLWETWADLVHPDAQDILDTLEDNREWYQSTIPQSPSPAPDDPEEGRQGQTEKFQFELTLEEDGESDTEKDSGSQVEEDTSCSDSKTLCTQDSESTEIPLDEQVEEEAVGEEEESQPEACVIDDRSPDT
Compound,pIC50 [1],Activity [2] [equiv],K [3] [min⁻¹],"Papp at 10 h, 100 ug/ml (in vitro [4]) [×10⁻⁶ cm/s]",Activity (SH-SY5Y),Activity [5] [%],half-life (in vitro [6]) [min]
COc1ccc(C(=O)Nc2cc(I)c(O)c3ncccc23)cc1OC,5.13,1.3,,,,,
COc1ccc(NC(=O)c2ccc3c(Cl)cc(Cl)c(O)c3n2)cc1OC1CCCC1,5.17,1.29,,,,,
C[C@]12CC[C@H]3[C@@H](CCC4=CC(=O)CC[C@@]43C)[C@@H]1CC[C@@H]2O [TESTOSTERONE],,,0.301,,,,
COc1ccc(C(=O)Nc2cc(I)c(O)c3ncccc23)cc1OC1CCCC1.Cl,6.22,1.01,,5.86,,,
Cl.O=C(Nc1cc(I)c(O)c2ncccc12)c1ccc(OC(F)F)c(OCC2CC2)c1,6.37,0.69,,7.05,,,
Cl.O=C(Nc1cc(Cl)c(O)c2ncccc12)c1ccc(OC(F)F)c(OCC2CC2)c1,5.42,0.74,,,Toxic,82,
O=C(Nc1ccc2cccc(O)c2n1)c1ccc(OC(F)F)c(OCC2CC2)c1,5.39,0.34,,15.8,,,
COc1cc2c(cc1OC)C(=O)C(CC1CCN(Cc3ccccc3)CC1)C2 (stereo not given) [DONEPEZIL],,,0.00917,,,,75.6

# From ChEMBL document CHEMBL4422614 (Eur J Med Chem, 2019)
